Test [1] deals with A-375. Kind of test: Cytotoxicity against human A375 cells pre-treated with 20 uM JNK inhibitor SP600125 for 1 hr followed by 8 ug/mL compound exposure for 18 hrs by MTT assay. Format: functional, cell-based. A digest of the protocol:
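A375 cells pretreated 1 h with 20 µM SP600125 (JNK) or SB203580 (p38), then exposed to compound at 8 µg/ml for 18 h. Viability by MTT (formazan in DMSO, 570 nm), expressed as % of control.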

In test [2] the test system is A-375. Briefly: Induction of cell shrinkage in human A375 cells pre-treated with 20 uM p38 inhibitor […] for 1 hr followed by 8 ug/mL compound exposure for 18 hrs by microscopy. Format: functional, cell-based. A digest of the protocol:
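A375 cells pretreated 1 h with […] JNK inhibitor SP600125 or p38 inhibitor SB203580, then given […] compound for 18 h. Morphology imaged.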

In test [3] the test system is A-375. Kind of test: Induction of ROS generation in human A375 cells at 4 ug/mL […] by DCF and DHE dye based fluorescence assay. Type of test: functional, cell-based.
For test [4], the system named is A-375. Briefly: Induction of ROS generation in human A375 cells at 4 ug/mL incubated for 6 hrs followed by irradiation with 8 Gy X-ray at 37 degC for 12 hrs by DCF and DHE dye based fluorescence assay. Format: functional, cell-based. Put shortly: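 A375 cells (4 × 10⁴/well) cultured 24 h, then treated 6 h at 8 or 16 µg/ml or at 2 or 4 µg/ml, and given 0 or 8 Gy X-ray. Loaded with H₂DCF or DHE for 30 min at 37 °C in the dark. Fluorescence read at 485/535 nm (DCF) or 480/610 nm (DHE); % of control.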

Test [5] concerns the target Thioredoxin reductase (Homo sapiens) (UniProt Q16881+Q9NNW7+Q86VQ6). Kind of test: Inhibition of TrxR antioxidant enzyme activity in human A375 cells at 2 ug/mL after 18 hrs by insulin reduction assay. The note with it: A-375. Type of test: cell-based.
Test [6] concerns A-375. Kind of test: Reduction in Trx expression in human A375 cells at 2 ug/mL incubated for 6 hrs followed by irradiation with 8 Gy X-ray at 37 degC for 12 hrs by Western blotting method. Format: functional, cell-based.
In test [7] the test system is A-375. Kind of test: Cytotoxicity against human A375 cells after 18 hrs by MTT assay. Format: functional, cell-based. To be noted: A-375, 18 h. A digest of the protocol:
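A375 cells (DMEM, 10% FBS, 37 °C, 5% CO2) seeded at 4 × 10⁴ cells/well and grown to 70–80% confluence. Treated with 0, 1, 2, 4, 8, 16 or 32 µg/ml for 6 h, then given 0 or 8 Gy X-ray (linear accelerator, 1.5 Gy/min), then 12 h more at 37 °C. MTT 4 h, formazan dissolved in DMSO, read at 570 nm; % of control; three repeats.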
Background: Tetrazolium assays rely on reduction of a dye to a coloured formazan, in cell work by metabolically active cells.

The subject of test [8] is A-375. Briefly: Induction of cell cycle arrest in human A375 cells assessed as accumulation at S phase at 4 ug/mL incubated for 18 hrs by propidium iodide staining based flow cytometry (reference value: 37.2%). Format: functional. A digest of the protocol: (§1)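 A375 cells treated at 10 or 4 µg/ml for 6 h, given 0 or 8 Gy X-ray, then 12 h more. Trypsinized, washed in PBS, fixed overnight in ice-cold 75% ethanol at −20 °C. Stained with propidium iodide, 30 min at 37 °C in the dark; DNA content and sub-G1 population read by flow cytometry.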
A general note: A flow cytometer gives signals particle by particle.

Test [9] relates to A-375. Kind of test: Induction of cell cycle arrest in human A375 cells assessed as accumulation at G1/G0 phase at 4 ug/mL incubated for 6 hrs followed by irradiation with 8 Gy X-ray at 37 degC for 12 hrs by propidium iodide staining based flow cytometry (reference value: 44.9%). Type of test: functional. A digest of the protocol: as §1
Test [10] has as its system A-375. Kind of test: Induction of apoptosis in human A375 cells assessed as caspase 8 activation at 2 ug/mL incubated for 18 hrs by fluorometric assay. Type of test: functional, cell-based. A digest of the protocol: (§2)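 Cells seeded at 1 × 10⁶ per 10 cm dish and treated with 2 µg/ml alone or with 8 Gy X-ray for 18 h total. RIPA lysates clarified by spinning at 12,000 rpm for 5 min; 80 µg protein given Ac-DEVD-AMC (caspase-3), Ac-IETD-AMC (caspase-8) or Ac-LEHD-AMC (caspase-9). Incubated 2 h at 37 °C in the dark; fluorescence at 380/440 nm.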

Test [11] deals with A-375. Kind of test: Induction of apoptosis in human A375 cells assessed as caspase 3 activation at 2 ug/mL incubated for 6 hrs followed by irradiation with 8 Gy X-ray at 37 degC for 12 hrs by fluorometric assay. Type of test: functional, cell-based. A digest of the protocol:
as §2

In test [12] the test system is A-375. Briefly: Induction of apoptosis in human A375 cells assessed as caspase 9 activation at 2 ug/mL incubated for 6 hrs followed by irradiation with 8 Gy X-ray at 37 degC for 12 hrs by fluorometric assay. Type of test: functional, cell-based. Put shortly: as §2
Test [13] has as its system A-375. Briefly: Induction of apoptosis in human A375 cells assessed as caspase 3 activation at 2 ug/mL incubated for 18 hrs by Western blotting method. Type of test: functional, cell-based. A digest of the protocol:
(§3)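 A375 cells treated with 2 µg/ml alone or with 8 Gy X-ray (6 h pretreatment, then 12 h; 18 h total). RIPA lysates (50 µg protein) run on SDS-PAGE and immunoblotted for caspases and PARP cleavage. Reprobed for β-actin as loading control.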
For orientation: A western blot detects proteins with antibodies after separation by electrophoresis.

For test [14], the system named is A-375. Kind of test: Induction of apoptosis in human A375 cells assessed as caspase 8 activation at 2 ug/mL incubated for 18 hrs by Western blotting method. Format: functional, cell-based. A digest of the protocol:
as §3

Test [15] concerns A-375. Briefly: Induction of apoptosis in human A375 cells assessed as caspase 3 activation at 2 ug/mL incubated for 6 hrs followed by irradiation with 8 Gy X-ray at 37 degC for 12 hrs by Western blotting method. Type of test: functional, cell-based. Put shortly: as §3
Test [16] has as its system A-375. Kind of test: Increase in Bax expression in human A375 cells at 4 ug/mL incubated for 18 hrs by Western blotting method. Type of test: functional, cell-based. A digest of the protocol:
(§4)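 A375 cells pretreated 6 h with compound at 4 µg/ml, given 0 or 8 Gy X-ray, then incubated 12 h more. Lysed in RIPA buffer, pH 7.4, with protease and phosphatase inhibitors; 50 µg protein run on SDS-PAGE and blotted to nitrocellulose. Blocked in 5% milk; primary antibodies 1:1000, 10 h at 4 °C; HRP secondary 1:2000.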

The test system of test [17] is A-375. Briefly: Reduction in Bid expression in human A375 cells at 4 ug/mL incubated for 6 hrs followed by irradiation with 8 Gy X-ray at 37 degC for 12 hrs by Western blotting method. Format: functional, cell-based. A digest of the protocol:
(§5)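 A375 cells given […] for 6 h, then 0 or 8 Gy X-ray at 1.5 Gy/min and 12 h further culture. Lysis in ice-cold RIPA, pH 7.4, with protease and phosphatase inhibitors; protein by BCA. […] protein per lane on SDS-PAGE, transferred to nitrocellulose. Blocked in 5% milk/TBST. Primary 1:1000, 10 h, 4 °C; HRP secondary 1:2000, 1.5 h.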

Test [18] addresses T1, c-Jun N-terminal kinase, JNK (Homo sapiens) (UniProt P45983+P53779+P45984). Kind of test: Induction of JNK phosphorylation in human A375 cells at 4 ug/mL incubated for 18 hrs by Western blotting method. Type of test: cell-based. The note with it: A-375. A digest of the protocol: as §4
In test [19] the target is MAP kinase p38 (Homo sapiens) (UniProt O15264+Q15759+Q16539+P53778). Briefly: Induction of p38 phosphorylation in human A375 cells at 4 ug/mL incubated for 18 hrs by Western blotting method. Type of test: cell-based. The note with it: A-375. Put shortly: as §5
The target in test [20] is T1, c-Jun N-terminal kinase, JNK (Homo sapiens). Kind of test: Induction of JNK phosphorylation in human A375 cells at 4 ug/mL incubated for 6 hrs followed by irradiation with 8 Gy X-ray at 37 degC for 12 hrs by Western blotting method. Format: cell-based. The note with it: A-375. A digest of the protocol: as §4

From ChEMBL document CHEMBL3352644, “Selenadiazole derivatives as potent thioredoxin reductase inhibitors that enhance the radiosensitivity of cancer cells” (Eur J Med Chem, 2014) come the findings set out here.

SMILES strings stand for the structures. ≈ marks a conversion by molar mass, not a printed value. Calls of active or inactive are those of the source. The calls are words filed in the database; no cut-off is given here.

Usually IC50 stands for the concentration that inhibits the measured activity by half. A low value points to inhibition by little substance. Turning to `COc1cc(-c2nc3cc(-c4ccc5n[se]nc5c4)ccc3[nH]2)cc(OC)c1OC`, the outcome in the test with A-375 [1], in the test with A-375 [3], in the test on A-375 [4], in the test on A-375 [6], with A-375 [10] and in the test on A-375 [11] was Active. For the same compound, the result with A-375 [12], in the test on A-375 [13], in the test on A-375 [14], in the test on A-375 [15], in the test on A-375 [16] and with A-375 [17] was Active. For the same compound, the result in test [18], in [19] and in test [20] was Active. In addition, the result with A-375 [2] was inactive. In addition, in test [5], the inhibition result was “Active”. In the test on A-375 [7], this compound yielded an IC50 of 12.4 µg/mL (≈ 26.6 µM). In addition, the Activity in the test on A-375 [8] stood at 34%; with A-375 [9], 47.3%.
